The text below walks through data of ChEMBL document CHEMBL4311948, “Exploring the Natural Piericidins as Anti-Renal Cell Carcinoma Agents Targeting Peroxiredoxin 1” (J Med Chem, 2019).

The source made the active and inactive calls. The calls are words filed in the database; no cut-off is given here.

Data set [1] relates to ACHN. Description: Cytotoxicity against human ACHN cells assessed as reduction in cell viability measured after 72 hrs by CCK8 assay. It counts as functional, cell-based. Put shortly:
(§1)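 Cells were grown in 10% FBS medium: MEM for ACHN, RPMI1640 for OS-RC-2 and 786-O, DMEM for HK-2. They were seeded at 400–800 cells/well in 384-well plates and treated with a range of compound concentrations or solvent control, with sorafenib as positive control. After 72 h, CCK-8 absorbance was read at 450 nm in triplicate, and IC50 was taken from dose-response curves.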
Background: Formazan colour is commonly taken as a measure of viable cells.

Data set [2] has as its system ACHN. Briefly: Antiproliferative activity against human ACHN cells assessed as inhibition of cell proliferation at 50 nM measured after 24 to 72 hrs by holographic microscopy. It counts as functional, cell-based. An outline of the steps:
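2×10^5 ACHN cells plated per well and allowed to adhere 24 h. 50 nM then added. Label-free digital holographic microscopy (Holomonitor M4) automatically tracked cell movement, morphology and thickness over time.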

The subject of data set [3] is ACHN. Description: Antitumor activity against human ACHN cells xenografted in Balb/c nu/nu mouse assessed as tumor growth inhibition at 0.8 mg/kg, ip administered once daily for 21 days measured post-last dose by TUNEL staining-based assay. Format: functional, organism-based. Put shortly: (§2)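 Male athymic Balb/c nu/nu mice, four weeks old, acclimatised 1 week. 10^7 ACHN cells in 0.2 mL PBS injected into the right flank. At about 150 mm3, mice randomised into PBS control or 0.8 mg/kg groups, dosed ip daily for three weeks. Tumours measured by caliper (volume = 0.5 × L × W²) with body weight recorded. Endpoint tumour weight, sections stained by H&E and TUNEL. Tissue lysed for immunoblot.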
Background: A xenograft is tissue or cells of one species grown in another, often human tumour cells in immunodeficient mice.

Data set [4] concerns ACHN. Briefly: Induction of apoptosis in human ACHN cells assessed as early apoptotic cells at 50 nM measured after 48 hrs by Annexin V-FITC/propidium iodide staining based flow cytometry (reference value: 0%). Format: functional. (In general: A flow cytometer gives signals particle by particle.)
Data set [5] deals with ACHN. Description: Antitumor activity against human ACHN cells xenografted in Balb/c nu/nu mouse assessed as tumor growth inhibition at 0.8 mg/kg, ip administered once daily for 21 days measured post-last dose by H and E staining-based assay. It counts as functional, organism-based. An outline of the steps: as §2
Another data set concerns 786-0. Description: Cytotoxicity against human 786-O cells assessed as reduction in cell viability measured after 72 hrs by CCK8 assay. It counts as functional, cell-based. To be noted: 786-0, 72 h. An outline of the steps:
as §1

Data set [6] deals with T1, Peroxiredoxin-1 (Homo sapiens) (UniProt Q06830).
T1 sequence (whole entry): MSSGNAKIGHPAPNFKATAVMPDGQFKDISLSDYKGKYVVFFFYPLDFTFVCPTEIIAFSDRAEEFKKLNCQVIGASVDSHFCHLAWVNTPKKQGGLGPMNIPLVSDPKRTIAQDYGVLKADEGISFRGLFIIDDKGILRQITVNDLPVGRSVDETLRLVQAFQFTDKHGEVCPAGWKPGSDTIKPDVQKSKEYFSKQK
Description: Activation of PRDX1 in human ACHN cells assessed as reduction in reactive oxygen species level at 25 to 50 nM measured after 24 hrs by Cell-rox reagent-based flow cytometry. Put shortly: (§3)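 ACHN cells grown 24 h in MEM + 10% FBS, reseeded at 2 × 10^4 cells/well and exposed to 0, 25 or 50 nM for 24 h. Harvested cells loaded with CellROX oxidative stress reagent 5 μM, 30 min at 37 °C in the dark, then read by flow cytometry. shPRDX1 line: stable knockdown selected with puromycin (1 μg/mL) before dosing. Mean ± SD.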

Data set [7] has as its system ACHN. Briefly: Induction of apoptosis in human ACHN cells assessed as necrotic cells at 50 nM measured after 24 hrs by Annexin V-FITC/propidium iodide staining based flow cytometry (reference value: 0%). Format: functional.
For data set [8], the system named is ACHN. Description: Down regulation of ETS1 mRNA expression in human ACHN cells at 25 to 50 nM measured after 24 hrs by qRT-PCR analysis. Format: functional, cell-based.
For data set [9], the system named is ACHN. Briefly: Up regulation of PRDX1 mRNA expression in human ACHN cells at 25 to 50 nM measured after 24 hrs by qRT-PCR analysis. It counts as functional, cell-based.
The subject of data set [10] is ACHN. Briefly: Cytotoxicity against human ACHN cells harboring shPRDX1 gene assessed as reduction in cell viability measured after 72 hrs by CCK8 assay. Conditions: Homo sapiens, ACHN, 72 h; read-out: IC50. Format: functional, cell-based. Put shortly: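 Transfectants were selected with puromycin (1 μg/mL), and knockdown was confirmed by immunoblot. Viability was read by CCK-8 after 72 h of compound exposure in 384-well plates at 400–800 cells/well in MEM with 10% FBS, and IC50 was taken from dose-response curves.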

For data set [11], the system named is ACHN. Description: Induction of apoptosis in human ACHN cells assessed as late apoptotic cells at 50 nM measured after 24 hrs by Annexin V-FITC/propidium iodide staining based flow cytometry (reference value: 0%). It counts as functional.
Data set [12] relates to ACHN. Briefly: Down regulation of SLC2A1 mRNA expression in human ACHN cells at 25 to 50 nM measured after 24 hrs by qRT-PCR analysis. Format: functional, cell-based.
Data set [13] concerns ACHN. Description: Down regulation of SOD2 mRNA expression in human ACHN cells at 25 to 50 nM measured after 24 hrs by qRT-PCR analysis. It counts as functional, cell-based.
Data set [14] deals with ACHN. Description: Down regulation of MET mRNA expression in human ACHN cells at 25 to 50 nM measured after 24 hrs by qRT-PCR analysis. Format: functional, cell-based.
In data set [15] the test system is ACHN. Description: Up regulation of nuclear PRDX1 expression in human ACHN cells at 25 to 50 nM measured after 24 hrs by immunoblot analysis. It counts as functional, cell-based. Put shortly: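 ACHN cells treated 24 h with 25 or 50 nM, then nuclear and cytosolic extracts prepared. Lysis in RIPA buffer, BCA quantitation, 30–50 μg protein resolved on 10% or 12% gels. Blotted with anti-PRDX1 (1:1000) and β-actin (1:3000), band ratio PRDX1/β-actin reported as fold change. Mean ± SD.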

Data set [16] relates to ACHN. Description: Antioxidant activity in human ACHN cells harboring shPRDX1 gene assessed as reduction in reactive oxygen species level at 25 to 50 nM measured after 24 hrs by Cell-rox reagent-based flow cytometry. Format: functional. An outline of the steps: as §3
Data set [17] concerns ACHN. Briefly: Induction of apoptosis in human ACHN cells assessed as viable cells at 50 nM measured after 48 hrs by Annexin V-FITC/propidium iodide staining based flow cytometry (reference value: 99.9%). Format: functional. To be noted: read-out: Activity.
Data set [18] in a line: Toxicity in Balb/c nu/nu mouse xenografted with human ACHN cells assessed as effect on survival at 0.8 mg/kg, ip administered once daily for 21 days. It counts as organism-based. Conditions: in vivo, 504 h. Put shortly: as §2
The target of the next data set is T2, Peroxiredoxin-1 (Homo sapiens, UniProt Q06830).
T2 sequence (Q06830 whole entry): T1 sequence (whole entry)
Description: Binding affinity to full-length human PRDX1 by surface plasmon resonance analysis. Put shortly:
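Full-length human PRDX1 immobilised on a CM5 chip (Biacore T100). Analyte concentration series diluted in 10 mM Hepes pH 7.4, injected over the protein surface and a protein-free reference surface in a single step.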

In a further data set the test system is OS-RC-2. Briefly: Cytotoxicity against human OS-RC2 cells assessed as reduction in cell viability measured after 72 hrs by CCK8 assay. Format: functional, cell-based. To be noted: OS-RC-2, 72 h. Put shortly: as §1
For data set [19], the system named is ACHN. Briefly: Down regulation of HK2 mRNA expression in human ACHN cells at 25 to 50 nM measured after 24 hrs by qRT-PCR analysis. Format: functional, cell-based.
Data set [20] has as its system ACHN. Briefly: Induction of apoptosis in human ACHN cells assessed as late apoptotic cells at 50 nM measured after 48 hrs by Annexin V-FITC/propidium iodide staining based flow cytometry (reference value: 0%). It counts as functional.

Turning to `C/C=C(\C)[C@H](O)[C@H](C)/C=C(C)/C=C/C/C(C)=C/Cc1nc(OC)c(OC)c(O)c1C` [PIERICIDIN A], the IC50 (as a rule, the concentration that gives 50% inhibition) was determined as 400 nM in the data set on ACHN [1], 30000 nM in the data set with 786-0, 1600 nM with ACHN [10] and 5200 nM in the data set with OS-RC-2. In addition, the result (in the data set on ACHN [2]; in data set [6]; in the data set on ACHN [8]; in the data set with ACHN [9]; in the data set with ACHN [12]; in the data set with ACHN [13]) was Active. Besides, the result in the data set on ACHN [14], in the data set on ACHN [15], in the data set on ACHN [16] and in the data set with ACHN [19] was Active. Moreover, the TGI entry in the data set on ACHN [3] and in the data set on ACHN [5] was “Active” throughout. For the same molecule, the Activity in the data set with ACHN [4] is reported as 1.1%; in the data set with ACHN [7] it was 15.9%; in the data set on ACHN [11], 1.3%; in data set [18], “Non-Toxic”; in the data set on ACHN [20], 7.4%. Besides, the viability at 0.05 µM with ACHN [17] was 15.9%. The Kd (as a rule, the concentration at which binding is half-saturated) on Peroxiredoxin-1 came to 2610 nM.
